Compound activity: PubChem BioAssay, The Scripps Research Institute Molecular Screening Center
OXTR ag: human OXTR agonism; CHO-OTR cells, Fluo-8 calcium fluorescence; normalized: DMSO 0%, oxytocin 100%; activation, % at 3 µM; actives 0.32% (n = 320,000); AID 2435;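 active = activation above the mean of all tested compounds plus 3 SD, cutoff set per screening run, cut at about 20% in these data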;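 also: peak over basal fluorescence ratio from a 100 s FLIPR kinetic read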
TAAR1 ag: agonists of human TAAR1. Q96RJ0. CHO RD-HGA16 TAAR1, Fluo-8 calcium fluorescence; vehicle wells 0%, saturating PEA agonist 100%. activation, % at 3 µM. actives 0.99% (n = 360,000). AID 624467;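 active = activation above the mean activation of all test compounds in the run plus 3 SD, cut at about 38% in these data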
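Repeats: no replicates (n 1) | Material: CHO-derived RD-HGA16 cells with stable Gα16 and human TAAR1 | Technique: Kinetic Fluo-8 calcium fluorescence | Schedule: 17-24 h seeding, 75 min 37 °C dye, 30 min RT | Evaluation: % activation from peak over basal fluorescence ratio, DMSO-to-PEA scaled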
V1aR counter: activates human V1a receptor in oxytocin agonist counter-screen; AID 2797; P37288; CHO-V1R cells, Fluo-8 calcium fluorescence, agonist mode; 0% DMSO, 100% 3 nM vasopressin; actives 0.25% (n = 320,000); activation, % at 3 µM;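 active = activation above the mean activation of all tested compounds plus 3 SD, per screening run, cut at about 20% in these data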;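 also: signal is peak over basal fluorescence ratio across a 100 second FLIPR read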
Target sequence (P37288 whole entry, looked up): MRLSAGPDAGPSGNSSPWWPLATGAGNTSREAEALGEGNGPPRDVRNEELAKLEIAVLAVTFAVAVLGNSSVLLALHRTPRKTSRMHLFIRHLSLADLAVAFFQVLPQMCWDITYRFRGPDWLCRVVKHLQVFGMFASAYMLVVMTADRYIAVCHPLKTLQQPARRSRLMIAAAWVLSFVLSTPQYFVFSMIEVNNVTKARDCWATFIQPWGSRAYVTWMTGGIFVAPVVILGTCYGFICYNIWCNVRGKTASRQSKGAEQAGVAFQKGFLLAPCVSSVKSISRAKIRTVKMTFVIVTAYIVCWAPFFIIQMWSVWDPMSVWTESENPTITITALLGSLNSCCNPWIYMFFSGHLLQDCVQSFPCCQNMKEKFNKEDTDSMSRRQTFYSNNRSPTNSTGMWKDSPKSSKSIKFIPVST
TAAR1 antag: human TAAR1 antagonism; Q96RJ0; CHO RD-HGA16 TAAR1, Fluo-8 calcium fluorescence, antagonist; inhibition, % at 3 µM; actives 1.5% (n = 360,000);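 active = inhibition above a per-plate cutoff, the mean inhibition of test compounds on that plate plus 3 SD, cut at about 49% in these data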
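test system = CHO RD-HGA16 cells bearing hTAAR1 | replication = singlicate | controls = DMSO-only wells and EC80 β-PEA-stimulated wells | reagent = EC80 β-phenethylamine stimulus | read-out basis = percent inhibition of PEA-evoked calcium signal, max/basal emission ratio | schedule = seeding 17-24 h prior, 75-min 37 °C, 30-min RT dye loading | signal = kinetic Fluo-8 calcium fluorescence measurement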
OXTR potentiate: potentiators of human oxytocin receptor. CHO-OTR cells, Fluo-8 calcium fluorescence, potentiator mode; 0% = oxytocin EC15, 100% = EC100. actives 0.061% (n = 320,000). activation, % at 3 µM;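 active = activation above that plate's cutoff, the mean activation of tested compounds plus 3 SD, cut at about 6.6% in these data, passing the limit was not always enough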
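System: human OTR in CHO cells; Also added: sub-maximal oxytocin, roughly EC15; Timing: compound 6 min at room temperature before oxytocin, 100 s read; Technique: Fluo-8 intracellular calcium fluorescence, ex 470-495, em 515-575 nm; Controls: oxytocin EC15 low and EC100 high; Replication: singlicate.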
Hits are given with their value. Hits are enriched below; roughly 2.3% of the tested compounds scored in any of these assays.

Results for O=C(Nc1cccc([N+](=O)[O-])c1)c1ccccc1 ?
OXTR ag: inactive; TAAR1 ag: inactive; V1aR counter: inactive; TAAR1 antag: inactive; OXTR potentiate: inactive

How did C[C@@H](NS(=O)(=O)c1c(F)cccc1F)c1ccccc1 do in these assays?
TAAR1 ag: inactive; TAAR1 antag: inactive

What do the screens show for `Cc1ccc(-c2c(C(=O)N/N=C/c3ccc(C)o3)nnn2-c2nonc2N)cc1`?
OXTR ag: inactive; TAAR1 ag: 43; V1aR counter: inactive; TAAR1 antag: inactive; OXTR potentiate: inactive

What do the screens show for `N=c1c2c(-c3ccccc3)c(-c3ccccc3)n(Cc3ccco3)c2ncn1Cc1ccccc1`?
OXTR ag: 21.4; TAAR1 ag: inactive; V1aR counter: 22.6; TAAR1 antag: inactive; OXTR potentiate: inactive

How did Cc1ccc(SCC(=O)c2cc(C)c(O)c(C)c2)cc1 do in these assays?
OXTR ag: inactive; TAAR1 ag: inactive; V1aR counter: inactive; TAAR1 antag: inactive; OXTR potentiate: inactive

Results for CO/N=C(\CS(=O)(=O)Cc1ccc(OC)cc1)c1ccc(Cl)cc1 ?
OXTR ag: inactive; TAAR1 ag: 43; V1aR counter: inactive; TAAR1 antag: inactive; OXTR potentiate: inactive

What do the screens show for `COc1ccccc1CNc1ncnc2nc[nH]c12`?
OXTR ag: inactive; TAAR1 ag: inactive; V1aR counter: inactive; TAAR1 antag: inactive; OXTR potentiate: inactive

Results for COc1ccc(CCN2CC(C(=O)NCc3ccon3)CCC2=O)cc1 (stereo not drawn) ?
TAAR1 ag: inactive; TAAR1 antag: inactive

How did CCn1c(N2CCN(S(=O)(=O)c3ccc(Cl)cc3)CC2)nc2ccccc21 do in these assays?
OXTR ag: inactive; TAAR1 ag: inactive; V1aR counter: inactive; TAAR1 antag: 72; OXTR potentiate: inactive

How did COC(=O)[C@]12CCCCC=C1N(Cc1ccccc1)C(=O)[C@H](CC(=O)N1CCCC1)C2 do in these assays?
TAAR1 ag: inactive; TAAR1 antag: 56

How did CC[C@H](C)[C@H](NC(=O)[C@H](Cc1ccc(O)cc1)NC(=O)[C@@H](N)C(C)C)C(=O)N[C@@H](Cc1cnc[nH]1)C(=O)N1CCC[C@H]1C(=O)N[C@@H](Cc1ccccc1)C(=O)O do in these assays?
OXTR ag: 72; V1aR counter: 25; OXTR potentiate: inactive

Results for COCCN1CCCc2nc(-c3ccc(F)cc3)ccc21 ?
TAAR1 ag: inactive; TAAR1 antag: inactive

What do the screens show for `Cc1nc(Cl)sc1C(=O)Nc1ccc(Cl)cc1`?
OXTR ag: inactive; TAAR1 ag: inactive; V1aR counter: inactive; TAAR1 antag: inactive; OXTR potentiate: inactive

What do the screens show for `CCCOc1ccc(-c2c(C(=O)N/N=C/c3cccnc3)nnn2-c2nonc2N)cc1`?
OXTR ag: inactive; TAAR1 ag: inactive; V1aR counter: inactive; TAAR1 antag: inactive; OXTR potentiate: inactive

How did Cc1ccc(Cl)cc1NC(=O)CON=C(N)c1ccccc1 do in these assays?
TAAR1 ag: inactive; TAAR1 antag: inactive

Results for C=CCC[C@H](Cc1ccc(F)cc1)C(=O)OC[C@@H](Cc1c[nH]c2ccccc12)NC(=O)[C@H](CC=C)CC(=O)N(CCO)Cc1ccccc1 ?
OXTR ag: inactive; TAAR1 ag: inactive; V1aR counter: inactive; TAAR1 antag: 65; OXTR potentiate: inactive

How did CCN(CC)c1ccc(S(=O)(=O)N2CCOCC2)cc1NC(=O)COC(=O)c1ccco1 do in these assays?
OXTR ag: inactive; TAAR1 ag: inactive; V1aR counter: inactive; TAAR1 antag: inactive; OXTR potentiate: inactive

What do the screens show for `CCCc1c(C(=O)N/N=C/c2ccc(C)o2)nnn1-c1nonc1N`?
TAAR1 ag: inactive; TAAR1 antag: inactive

Results for CCOC(=O)C1CCCN(C(=S)Nc2ccc(Nc3ccccc3)cc2)C1 (stereo not drawn) ?
OXTR ag: inactive; TAAR1 ag: 44; V1aR counter: inactive; TAAR1 antag: inactive; OXTR potentiate: inactive

How did O=C1N=c2ccccc2=C1c1sc(=S)n(NC(=O)c2cccc(O)c2)c1O do in these assays?
TAAR1 ag: inactive; TAAR1 antag: 50.8

Results for O=C(Nc1cccc([N+](=O)[O-])c1)c1ccc(CSc2ccccc2)cc1 ?
OXTR ag: inactive; TAAR1 ag: inactive; V1aR counter: inactive; TAAR1 antag: 52.2; OXTR potentiate: inactive
